Legend:
JCPyV [1] = experiment: JCPyV infection by ICW assay; format: cell-based, JC polyomavirus; conditions: for JCPyV infection (ICW validation of screen hits): cell type not stated, data not shown; for % JCPyV infection (ICW, TAg): MOI = 1 FFU/cell, 48 h, vs DMSO control (Fig. 2)
JCPyV [2] = experiment: NCC drug screen, In-Cell Western; format: cell-based, JC polyomavirus; conditions: inhibitor 10 μM, SVGA cells, MOI = 0.5 FFU/cell, 72 h, VP1 ICW
JCPyV [3] = experiment: JCPyV infection by FFU infectivity assay; format: cell-based, JC polyomavirus; conditions: 48 h, vs DMSO control
SV40 [4] = experiment: SV40 infection by FFU infectivity assay; format: cell-based, simian virus 40; conditions: Vero cells, MOI = 1 FFU/cell, 48 h
BKPyV = BKPyV infection by FFU infectivity assay; format: cell-based, BK polyomavirus; conditions: Vero cells, MOI = 4 FFU/cell, 72 h
Summary of the method: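 Vero E6 cells at 70% confluence were pre-treated 1 h at 37°C with test compound in 10% DMEM (triplicate wells). Infection ran 2 h at 37°C without compound, then cells were refed with compound-containing DMEM for 72 h. Cells were PFA-fixed and stained for VP1 (1:40) with DAPI. % infection was VP1+ cells over DAPI+ cells per 20X field, 5 fields/well.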

SARS-CoV-2 [5] = format: cell-based; conditions: Vero cells, TCID50 = 0.025/cell, 24 h
SV40 [6] = conditions: ref Dobson, Mankouri and Whitehouse 2020; cited from earlier work
MCPyV = conditions: ref Dobson, Mankouri and Whitehouse 2020; cited from earlier work
pERK = pERK assay by ICW; format: cell-based; conditions: 24 h treatment, no virus
HEK-2C cells = experiment: MTS cell viability assay, HEK-2C cells; format: cell-based
SVGA cells = experiment: MTS cell viability assay, SVGA cells; format: cell-based, human
HeLa cells = experiment: MTS cell viability assay, HeLa cells; format: cell-based; conditions: HeLa 24 h, vs DMSO control
Vero cells = experiment: MTS cell viability assay, Vero cells; format: cell-based, African green monkey; conditions: vs DMSO control
[7] = ref Kang, Hong et al. 2017; cited from earlier work
SARS-CoV-2 [8] = conditions: ref Yuan, Dong et al. 2022; cited from earlier work
reovirus [9] = conditions: ref Mainou, Zamora et al. 2013; cited from earlier work
JCPyV [10] = experiment: JCPyV infectious clone transfection, VP1+ nuclei by FFU assay; format: cell-based, JC polyomavirus; conditions: SVGA cells, TFP 15 μM, day 3 or day 7
Summary of the method: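 SVGA cells at 50% confluence were pre-treated 1 h at 37°C with test compound or DMSO. They were transfected with 2 μg/well linearized JC pUC19 (pUC19 control) using Fugene 6 (1.5 μl:1 μg DNA) with compound present. Medium was replaced with 10% MEM after 6 h. Cells were fixed and stained for VP1 (1:40). % VP1+ nuclei was VP1+ over DAPI+ cells at 10X, 5 fields/well.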

reovirus [11] = experiment: Reovirus infection by FFU infectivity assay; format: cell-based; conditions: HeLa cells, MOI = 300 FFU/cell, 24 h
Summary of the method: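 HeLa cells at 70% confluence were pre-treated 1 h at 37°C with test compound in 10% DMEM (triplicate wells). Infection ran 1 h at RT without compound, then cells were refed with compound-containing DMEM for 24 h at 37°C. Cells were PFA-fixed and stained with reovirus antisera (1:500), anti-rabbit secondary and DAPI. % infection was positive over DAPI+ cells per 10X field, 5 fields/well.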

RPTEC = experiment: MTS cell viability assay, RPTEC; format: cell-based, human; conditions: RPTEC 48 h, vs DMSO control
JCPyV [12] = experiment: JCPyV-647 attachment by flow cytometry; format: cell-based, JC polyomavirus; conditions: HEK-2C cells pre-treated 1 h, virus on ice 1 h, vs DMSO
[13] = HEK-2C cells, MOI = 0.5 FFU/cell
[14] = primary RPTECs, MOI = 2 FFU/cell
[15] = HEK-2C 48 h, MTS, vs DMSO control
[16] = SVGA 48 h, MTS, vs DMSO control

Compound: CC1(C)O[C@@H]2[C@@H](CO[C@@]3(COS(N)(=O)=O)OC(C)(C)O[C@@H]23)O1 [topiramate]
- JCPyV infection (ICW validation of screen hits) (JCPyV [1]): did not significantly reduce infection
- JCPyV infection in NCC drug screen (hit by normalized z-score) (JCPyV [2]): hits

Compound: NCCCCCCNS(=O)(=O)c1cccc2c(Cl)cccc12 [W-7]
- % JCPyV infection (FFU, TAg) (JCPyV [3]; [13]): significant reduction of JCPyV infection
- % JCPyV infection (FFU, TAg) (JCPyV [3]; SVGA cells, MOI = 1 FFU/cell): significant reduction of JCPyV infection
- % SV40 infection (FFU, VP1) (SV40 [4]): significantly reduced
- % BKPyV infection (FFU) (BKPyV): significantly reduced
- % JCPyV infection (ICW, TAg) (JCPyV [1]; HEK-2C cells): decreased JCPyV infection
- % JCPyV infection (ICW, TAg) (JCPyV [1]; SVGA cells): decreased JCPyV infection
- % SARS-CoV-2 infection (FFU, NP) (SARS-CoV-2 [5]): dramatically impaired SARS-CoV-2 infection

Compound: COCCOC(=O)C1=C(C)NC(C)=C(C(=O)OC(C)C)C1c1cccc([N+](=O)[O-])c1 (stereo not drawn) [Nimodipine]
- % JCPyV infection (FFU, TAg) (JCPyV [3]; SVGA cells, MOI = 1 FFU/cell): did not significantly reduce JCPyV infection
- % JCPyV infection (ICW, TAg) (JCPyV [1]; HEK-2C cells): modestly reduced
- % JCPyV infection (ICW, TAg) (JCPyV [1]; SVGA cells): modestly reduced
- JCPyV infection in NCC drug screen (hit by normalized z-score) (JCPyV [2]): hits

Compound: COc1ccc(CCN(C)CCCC(C#N)(c2ccc(OC)c(OC)c2)C(C)C)cc1OC (stereo not drawn) [Verapamil]
- SV40 infection (SV40 [6]): reduces
- MCPyV infection (MCPyV): reduces

Compound: Fc1ccc(C(c2ccc(F)cc2)N2CCN(C/C=C/c3ccccc3)CC2)cc1 [flunarizine, Flunarizine]
- MCPyV infection (MCPyV): blocks infection
- % JCPyV infection (ICW, TAg) (JCPyV [1]; HEK-2C cells): No significant change in infection
- % JCPyV infection (ICW, TAg) (JCPyV [1]; SVGA cells): No significant change in infection

Compound: COc1ccc2cc1Oc1ccc(cc1)C[C@H]1c3cc(c(OC)cc3CCN1C)Oc1c(OC)c(OC)cc3c1[C@H](C2)N(C)CC3 [Tetrandrine]
- % pERK expression (ICW) (pERK; HEK-2C cells): reduction in pERK levels
- % pERK expression (ICW) (pERK; SVGA cells): dramatic increase in pERK
- SV40 infection (SV40 [6]): drastically reduced
- % JCPyV infection (FFU, TAg) (JCPyV [3]; [13]): significantly impaired
- % JCPyV infection (FFU, TAg) (JCPyV [3]; SVGA cells, MOI = 1 FFU/cell): not impacted
- % SV40 infection (FFU, VP1) (SV40 [4]): potently inhibited
- MCPyV infection (MCPyV): drastically reduced
- % JCPyV infection (ICW, TAg) (JCPyV [1]; HEK-2C cells): significant reduction in infection
- % JCPyV infection (ICW, TAg) (JCPyV [1]; SVGA cells): slight, but not statistically significant, increase
- Concentration with % Viability < 80% (HEK-2C cells; human, 48 h): 10 µM
- Concentration with % Viability ≥ 90% (HEK-2C cells; human, 48 h): 7 µM
- Concentration with % Viability ≥ 95% (HEK-2C cells; human, 48 h): 1 µM
- Concentration with % Viability ≥ 100% (SVGA cells; human, 48 h): 10 µM

Compound: COC(=O)C1=C(C)NC(C)=C(C(=O)OC)C1c1ccccc1[N+](=O)[O-] [Nifedipine]
- % pERK expression (ICW) (pERK; HEK-2C cells): significant reduction in pERK levels
- % pERK expression (ICW) (pERK; SVGA cells): significant reduction in pERK levels
- % JCPyV infection (FFU, TAg) (JCPyV [3]; [13]): significantly reduced JCPyV infection
- % JCPyV infection (FFU, TAg) (JCPyV [3]; SVGA cells, MOI = 1 FFU/cell): did not reduce JCPyV infection
- % JCPyV infection (FFU, TAg) (JCPyV [3]; [14]): significantly reduced JCPyV infection
- % SV40 infection (FFU, VP1) (SV40 [4]): did not reduce SV40 infection
- % JCPyV infection (ICW, TAg) (JCPyV [1]; HEK-2C cells): significant reduction
- JCPyV infection in NCC drug screen (hit by normalized z-score) (JCPyV [2]): hits

Compound: CCOC(=O)C1=C(C)NC(C)=C(C(=O)OC)C1c1cccc([N+](=O)[O-])c1 (stereo not drawn) [nitrendipine, Nitrendipine]
- % JCPyV infection (FFU, TAg) (JCPyV [3]; SVGA cells, MOI = 1 FFU/cell): did not significantly reduce JCPyV infection

Compound: CN1CCN(CCCN2c3ccccc3Sc3ccc(C(F)(F)F)cc32)CC1 [TFP, trifluoperazine]
- Concentration with % Viability < 80% (HeLa cells): 15 µM
- Concentration with % Viability ≥ 80% (HeLa cells): 10 µM
- Concentration with % Viability ≥ 100% (HeLa cells): 7.5 µM
- Concentration with % Viability ≥ 100% (Vero cells; Vero 24 h): 10 µM
- Concentration with % Viability ≥ 100% (Vero cells; Vero 48 h): 20 µM
- Concentration with % Viability < 80% (Vero cells; Vero 72 h): 30 µM
- Concentration with % Viability ≥ 100% (Vero cells; Vero 72 h): 15 µM
- % JCPyV infection (FFU, TAg) (JCPyV [3]; [13]): significant reduction of JCPyV infection
- % JCPyV infection (FFU, TAg) (JCPyV [3]; SVGA cells, MOI = 1 FFU/cell): significant reduction of JCPyV infection
- % JCPyV infection (FFU, TAg) (JCPyV [3]; [14]): significantly reduced JCPyV infection
- crossing the blood-brain barrier [7]: capable of crossing the blood-brain barrier
- SARS-CoV-2 infection (SARS-CoV-2 [8]): inhibited
- % SV40 infection (FFU, VP1) (SV40 [4]): significantly reduced
- % BKPyV infection (FFU) (BKPyV): significantly reduced
- % JCPyV infection (ICW, TAg) (JCPyV [1]; HEK-2C cells): significant reduction in JCPyV infection
- % JCPyV infection (ICW, TAg) (JCPyV [1]; SVGA cells): significant reduction in JCPyV infection
- Concentration with % Viability < 80% (HEK-2C cells; [15]): 30 µM
- Concentration with % Viability ≥ 85% (HEK-2C cells; [15]): 20 µM
- Concentration with % Viability ≥ 100% (HEK-2C cells; [15]): 7.5 µM
- reovirus infection (reovirus [9]): not impacted
- % VP1+ nuclei after transfection of JCPyV infectious clone (JCPyV [10]): modest reduction in JCPyV VP1+ cells
- % reovirus infection (FFU) (reovirus [11]): not impacted
- JCPyV infection in NCC drug screen (hit by normalized z-score) (JCPyV [2]): hits
- Concentration with % Viability < 80% (SVGA cells; [16]): 30 µM
- Concentration with % Viability ≥ 90% (SVGA cells; [16]): 20 µM
- Concentration with % Viability ≥ 100% (SVGA cells; SVGA 7 days, MTS, vs DMSO control): 15 µM
- % SARS-CoV-2 infection (FFU, NP) (SARS-CoV-2 [5]): dramatically impaired SARS-CoV-2 infection
- Concentration with % Viability ≥ 90% (RPTEC): 7.5 µM
- Concentration with % Viability ≥ 95% (RPTEC): 5 µM
- JCPyV attachment (JCPyV-647, flow cytometry) (JCPyV [12]): no significant difference in JCPyV attachment

Compound: O=C1CN(/N=C/c2ccc(-c3ccc([N+](=O)[O-])cc3)o2)C(O)=N1 [dantrolene sodium]
- JCPyV infection (ICW validation of screen hits) (JCPyV [1]): did not significantly reduce infection
- JCPyV infection in NCC drug screen (hit by normalized z-score) (JCPyV [2]): hits

— article PMC10922812 (Antiviral research, 2024)
